Results as given in ChEMBL document CHEMBL1135931, “Rational design, synthesis, and biological activity of novel conformationally restricted vitamin D analogues, (22R)- and (22S)-22-ethyl-1,25-dihydroxy-23,24-didehydro-24a,24b-dihomo-20-epivitamin D(3)” (2002).

How the values were obtained:
C3H 10T1/2 = assay: Cells were harvested and were assayed for luciferase and -galactosidase activities (Transcriptional activity); type: functional, Mus musculus
Procedure, shortened: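 10T1/2 cells in DMEM with 10% charcoal-stripped FBS, 37 °C, 5% CO2; calcium-phosphate transfection 12 h with SPP×3-TK-LUC reporter, pCMX-β-GAL internal control, pUC18 carrier. Ligand 10^-11 to 10^-7 M for 48 h; luciferase normalized to β-galactosidase, duplicate points. Relative activity taken at ED50, as percent of 1,25-(OH)2D3.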

[1] = target: T1, Vitamin D3 receptor (Bos taurus) (UniProt Q28037); assay: Relative affinity for bovine thymus Vitamin D3 receptor (VDR)
T1 sequence (whole entry): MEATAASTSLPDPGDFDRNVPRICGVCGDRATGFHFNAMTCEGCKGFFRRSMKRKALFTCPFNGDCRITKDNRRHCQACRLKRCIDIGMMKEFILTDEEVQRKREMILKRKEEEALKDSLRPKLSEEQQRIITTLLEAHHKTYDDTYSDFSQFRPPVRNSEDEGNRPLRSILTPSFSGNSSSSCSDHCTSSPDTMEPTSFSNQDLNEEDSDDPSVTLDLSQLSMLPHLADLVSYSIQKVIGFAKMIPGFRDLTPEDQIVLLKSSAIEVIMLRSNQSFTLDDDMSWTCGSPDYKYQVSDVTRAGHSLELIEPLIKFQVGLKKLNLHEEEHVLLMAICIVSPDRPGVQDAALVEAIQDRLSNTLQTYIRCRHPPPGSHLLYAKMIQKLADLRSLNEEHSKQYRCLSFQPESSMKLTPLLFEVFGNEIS
Procedure, shortened: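 Bovine thymus VDR in 0.05 M phosphate pH 7.4, 0.3 M KCl, 5 mM DTT; incubated with 0.1 nM [3H]-1,25-(OH)2D3 plus graded analogue, 19 h at 4 °C. Dextran-coated charcoal separation 20 min at 4 °C, centrifuge 1000g 10 min, supernatant counted; duplicate. Relative affinity at 50% displacement, as percent of 1,25-(OH)2D3.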

Rattus norvegicus = assay: Calcemic activity (in vivo bone calcium mobilization) was measured by the rise in serum calcium in vitamin D and Ca deficient rats by colorimetric assay; type: functional; set-up: concentration or dose not given beside the values
Procedure, shortened: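 Weanling male rats on vitamin D-deficient low-calcium diet (0.03% Ca, 0.6% P) for 3 weeks; single intravenous dose of 1 μg analogue in ethanol (50 μL) or vehicle alone. Serum calcium read colorimetrically (o-cresolphthalein complexone) at 0, 6, 12, 24 and 48 h post-dose; activity expressed as percent of 1,25-(OH)2D3.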

HL-60 = assay: Differentiation activity of human promyelocytic leukemia cells (HL-60) determined by an NBT reduction assay method; type: functional

SMILES	Activity (C3H 10T1/2)	Activity [1]	Activity (Rattus norvegicus)	Activity (HL-60)
C=C1/C(=C\C=C2/CCC[C@]3(C)[C@@H]([C@@H](C)[C@@H](/C=C/CCC(C)(C)O)CC)CC[C@@H]23)C[C@@H](O)C[C@@H]1O	2500%	14%	140%	9800%
C=C1/C(=C\C=C2/CCC[C@]3(C)[C@@H]([C@H](C)CCCC(C)(C)O)CC[C@@H]23)C[C@@H](O)C[C@@H]1O [CALCITRIOL]	100%	100%	100%	100%
C=C1/C(=C\C=C2/CCC[C@]3(C)[C@@H]([C@@H](C)[C@H](/C=C/CCC(C)(C)O)CC)CC[C@@H]23)C[C@@H](O)C[C@@H]1O	33%	0.2%	38%	77%
C=C1/C(=C\C=C2/CCC[C@]3(C)[C@@H]([C@@H](C)[C@H](C)CCC(C)(C)O)CC[C@@H]23)C[C@@H](O)C[C@@H]1O	10000%	1100%	220%	12000%
C=C1/C(=C\C=C2/CCC[C@]3(C)[C@@H]([C@@H](C)[C@@H](C)CCC(C)(C)O)CC[C@@H]23)C[C@@H](O)C[C@@H]1O	3%	0.4%	5%	8%
